Assay outcomes (PubChem)
Compounds with a hit are over-represented: about 4.3% of the library has one in this group of screens.
MC4R ag barr: agonists of human melanocortin 4 receptor (MC4R) beta-arrestin | P32245 | U2OS MC4R beta-arrestin complementation, luminescence; percent of melanotan II response, DMSO zero | activation, % at 8.9 µM | hit rate 0.98% among 360,000;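 active means activation above a per-plate cutoff, the mean activation of sample wells on that plate plus 3 SD, cut at about 8% in these data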
Target sequence (P32245 whole entry, looked up): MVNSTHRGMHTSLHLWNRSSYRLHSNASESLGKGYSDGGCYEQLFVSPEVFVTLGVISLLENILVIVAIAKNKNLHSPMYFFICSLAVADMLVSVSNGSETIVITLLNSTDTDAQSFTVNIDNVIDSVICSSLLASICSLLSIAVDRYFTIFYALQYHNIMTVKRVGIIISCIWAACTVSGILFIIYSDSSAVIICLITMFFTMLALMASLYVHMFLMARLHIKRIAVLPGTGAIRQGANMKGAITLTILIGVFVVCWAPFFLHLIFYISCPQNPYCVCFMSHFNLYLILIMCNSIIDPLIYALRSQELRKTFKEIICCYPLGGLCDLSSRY
HTR2A ag: mouse HTR2A agonism via beta-arrestin recruitment. CHO-K1 mHTR2A beta-arrestin complementation, luminescence; percent of 30 µM serotonin response. activation, % at 7.6 µM. P35363. hit rate 0.66% among 360,000;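 active means activation above a run cutoff, the mean activation of all tested compounds plus 3 SD, cut at about 14% in these data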;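 further: 0% = plate median of compound wells and 100% = 30 µM serotonin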
Beta2AR agonist: agonists of human beta-2 adrenergic receptor inducing internalization; P07550; Am2.2-beta2AR cells, FAP receptor internalization, flow cytometry; response, % (test concentration not listed); hit rate 0.43% among 340,000;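 active means response above a set limit, near 3 SD of response in nonfluorescent compounds, cut at about 42% in these data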
TAAR1 agonist: human TAAR1 agonism. Q96RJ0. CHO RD-HGA16 TAAR1, Fluo-8 calcium fluorescence; vehicle wells 0%, saturating PEA agonist 100%. activation, % at 3 µM. hit rate 0.99% among 360,000;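 active means activation above the mean activation of all test compounds in the run plus 3 SD, cut at about 38% in these data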
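System: CHO-derived RD-HGA16 cells with stable Gα16 and human TAAR1 / Times: 17-24 h plating, Fluo-8 75 min 37 °C, 30 min RT / Technique: calcium-sensitive Fluo-8 signal, excitation 470-495, emission 515-575 nm / Measure: % activation relative to PEA EC100 response / Benchmarks: DMSO and PEA EC100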
TAAR1 antag: antagonists of human TAAR1; Q96RJ0; CHO RD-HGA16 TAAR1, Fluo-8 calcium fluorescence, antagonist; inhibition, % at 3 µM; hit rate 1.5% among 360,000; AID 624466;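 active means inhibition above a per-plate cutoff, the mean inhibition of test compounds on that plate plus 3 SD, cut at about 49% in these data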;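 further: 0% = DMSO plus EC80 beta-PEA response and 100% = DMSO alone without agonist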
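System: RD-HGA16 CHO cells with stable hTAAR1 and Gα16 | Probe or stimulus: EC80 β-phenethylamine stimulus | Dosing: 3 µM, single point | Times: Dye loading 75 min at 37 °C, then 30 min room temperature | Measured by: Fluo-8 calcium-sensitive fluorescence | Read-out basis: % inhibition of agonist calcium response | Replicates: n of 1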
MC4R antag cAMP: antagonists of human melanocortin 4 receptor (MC4R); P32245; MC4R-expressing cells, MTII-stimulated cAMP, LANCE TR-FRET; inhibition, % at 6.5 µM; hit rate 0.48% among 360,000;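 active means inhibition above its plate's cutoff, the mean of tested wells on that plate plus 3 SD, cut at about 29% in these data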;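 further: 0% = Melanotan II alone and 100% = Melanotan II plus saturating MCL0020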
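System: U2OS cells stably expressing human melanocortin 4 receptor (MC4R). Reagent: Melanotan II challenge after compound preincubation. Doses: 6.5 µM. Times: 30-min compound, 1-h challenge, 1-h detection, room temperature. Measured by: TR-FRET with Eu-cAMP and labeled anti-cAMP, 671 nm. Replicates: singlicate.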
nonsel antag count: counter-screen for TAAR1 antagonists: nonselective antagonists; shares compounds with TAAR1 antag; counterscreen cell line, calcium fluorescence, antagonist mode; inhibition, % at 3 µM; hit rate 77% among 2,400; AID 651780; in the data active means inhibition above about 22%;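 further: CHO-Ga16 host cells stimulated with ATP at an EC80 level; 0% = agonist EC80 plus vehicle and 100% = vehicle without agonist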
TAAR1 antag conf: human TAAR1 antagonism, confirmed. shares compounds with TAAR1 antag. TAAR1-expressing cells, fluorescence antagonist read-out. inhibition, % at 3 µM. hit rate 40% among 2,400; in the data active means inhibition above about 49%;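 further: CHO-Ga16 host cells challenged with agonist PEA near its EC80; 0% = agonist at EC80 plus vehicle and 100% = vehicle with no agonist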
Ga16 ag counter: nonselective Ga16 agonist in TAAR1 antagonist counter-screen. hit rate 18% among 2,400. shares compounds with TAAR1 antag. AID 651953. Ga16-expressing cells, calcium fluorescence, agonist counterscreen. activation, % at 3 µM; in the data active means activation above about 12%;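 further: 0% = vehicle wells and 100% = saturating stimulus response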
TAAR1 ag counter: counter-screen for human TAAR1 antagonists: TAAR1 agonists | shares compounds with TAAR1 antag | hTAAR1 cell line, fluorescence activation, agonist mode | activation, % at 3 µM | hit rate 2% among 2,400; in the data active means activation above about 37%;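 further: CHO cells stably expressing TAAR1 with calcium dye readout; 0% = DMSO vehicle and 100% = full agonist response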
* marks the source's active call; other numbers are inactive results; . = no result given.

SMILES	MC4R ag barr	HTR2A ag	Beta2AR agonist	TAAR1 agonist	TAAR1 antag	MC4R antag cAMP	nonsel antag count	TAAR1 antag conf	Ga16 ag counter	TAAR1 ag counter
CCCCC[C@@H]1C=C(C(=O)O)[C@H](c2ccc(F)cc2)N1S(=O)(=O)c1ccc(C)cc1	1.3	11.4	3.3	-1.1	6.1	-2.6	.	.	.	.
COc1ccc(C(C)=O)cc1COC(=O)c1cccnc1Cl	-1.9	-1.5	-0.2	2.5	3.0	-1.6	.	.	.	.
O=C(Nc1cccnc1)c1ccc(COc2ccccc2Br)cc1	1.0	-2.2	1.8	9.3	79.3*	0.1	15.1	59.5*	6.2	9.3
CCN1CCN(Cc2ccc(NC(=O)c3ccc(C)c(NC(=O)c4ccc5n[nH]nc5c4)c3)cc2C(F)(F)F)CC1	-0.7	2.2	-9.3	0.8	7.6	7.1	.	.	.	.
O=C(CN(Cc1ccccc1)C(=O)CCl)c1cccc(Br)c1	-0.1	1.8	5.2	11.4	10.8	-0.4	.	.	.	.
Cc1ccc(OCC(=O)Nc2cccc(S(=O)(=O)N3CCCCC3)c2)c([N+](=O)[O-])n1	-1.4	0.5	-15.4	5.4	-16.7	-3.9	.	.	.	.
CCC(=O)N1Cc2cc(C(=O)Nc3nccs3)nc(-c3cccc(-c4ccccc4OC)c3)c2[C@@H]1CCO	.	10.5	.	10.7	73.4*	.	28.6*	45.9	7.5	6.5
CCCn1c(=O)[nH]c(=O)c2c1nc(-c1ccc(C#N)cc1)n2CCOC	-1.4	4.5	-1.1	-0.9	-19.4	-0.6	.	.	.	.
Cc1cc(=O)oc2cc(OC(=O)c3ccccc3)ccc12	-2.2	-2.9	-1.8	0.5	-14.8	-5.3	.	.	.	.
COc1ccccc1NC(=O)c1ccc(NC(=O)COC(=O)c2ccc(O)cc2)cc1	0.2	-9.2	10.0	17.7	64.8*	21.4	25.5*	41.1	9.6	9.9
COc1ccc2c3c(n(C(=O)OC(C)(C)C)c2c1)C1CC=C(COC(C)=O)CN1CC3 (configuration not stated)	.	-3.2	.	-0.7	-23.4	.	.	.	.	.
Cc1onc(-c2c(F)cccc2Cl)c1C(=O)Nc1nccs1	-1.6	-2.4	2.5	13.0	36.9	9.1	.	.	.	.
COc1cccc(NC(=O)c2cc(-c3ccc(C)o3)nc3ccccc23)c1	-1.5	-6.5	5.5	7.1	54.6*	3.8	25.2*	41.9	6.6	4.7
N#Cc1ccc(-c2c(-c3ccccc3)ncc3cc(F)ccc23)cc1	-0.8	-6.5	2.1	1.4	58.7*	-5.5	18.4	44.3	1.1	3.0
O=C(NCCc1ccc(Cl)cc1)c1ccc(CS(=O)Cc2ccccc2Cl)o1 (configuration not stated)	-3.9	-0.9	-0.4	8.9	60.3*	4.8	29.1*	40.4	8.6	8.3
C[C@@H]1ON(C)[C@H]2C[C@H]3c4[nH]c5cccc(-c6ccc7c(c6)OCO7)c5c4CCN3C(=O)[C@@H]12	.	.	.	9.0	55.6*	.	23.1*	40.3	7.4	10.5
CCOC(=O)C1=C(COC(=O)/C=C/c2cccc(Br)c2)NC(=O)NC1C (configuration not stated)	1.8	0.7	-2.0	24.1	58.5*	2.7	9.6	36.9	10.4	11.2
